# Source: PubChem
# C8 TRAIL sens: viability loss with TRAIL in NB7+C8 cells, primary screen, TRAIL sensitizer project, cell-based, ATPlite luminescence. inhibition (viability loss, TRAIL sensitization), % at 10 µM. hit rate 1% among 360,000. AID 624354, 2012;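 active means compounds causing at least 50% loss of cell viability in the single-dose screen, relative to plate controls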
# STAT3 blocker: IL-6 driven STAT3 reporter inhibitors, primary screen, U3A cells, luciferase, luminescence, MLSCN library | IL-6 STAT3-luciferase reporter; host cell line lacks STAT1 | inhibition, % at 5.5 µM | hit rate 0.89% among 190,000 | AID 862, 2007;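 active means inhibition above the mean inhibition across all screened compounds plus 3 SD, cut at about 44% in these data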;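 further: 0% = DMSO only wells and 100% = 100 µM nifuroxazide control wells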
# PPC-1+TRAIL kill: compounds killing PPC-1 cancer cells with TRAIL present, primary screen, TRAIL potentiator project, ATPLite luminescence, uHTS; PPC-1 cells + TRAIL, ATPLite viability luminescence; cell killing (% activity), % at 4 µM or 5 µM; hit rate 0.41% among 220,000;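 active means cell killing above 50% in the first pass at 4 µM, then a duplicate retest at 5 µM averaging 50% or more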;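 further: plate controls were cells with TRAIL plus DMSO for no effect and medium-only wells lacking cells for full effect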
# STAT3 activator: IL-6 driven STAT3 reporter potentiators, primary screen, U3A cells, luciferase, luminescence, MLSCN library | IL-6 STAT3-luciferase reporter; 100% = signal with IL-6 EC80 alone | AID 871, 2007 | activation (% of control), % at 5.6 µM | hit rate 0.91% among 190,000;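 active means activation above the screen-wide mean of compound activation plus 3 SD, cut at about 130% in these data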;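 further: 0% = background luminescence of wells with medium and substrate only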
#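 Material: STAT3-luciferase reporter U3A cells. Controls: IL-6-treated wells, 100% activation. Read-out: % activation versus median of IL-6-stimulated wells. Probe or stimulus: IL-6 stimulus at 33 ng/mL final. Timing: compound 1 h, then IL-6 6 h at 37 °C. Signal: reporter luminescence signal.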
# STAT1 blocker: STAT1 signaling inhibitors, primary screen, cell-based, HTS, luciferase reporter. NIH 3T3 STAT1-luciferase reporter, IFN-gamma, luminescence. inhibition, % at 5.5 µM. hit rate 0.35% among 200,000;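 active means inhibition above a set limit, the mean inhibition across all tested compounds plus 3 SD, cut at about 34% in these data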;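 further: 0% = IFN-gamma with DMSO and 100% = IFN-gamma with 300 µM nifuroxazide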
# * marks the source's active call; other numbers are inactive results; / = no result shown. This is a sample that favours compounds with a hit; in the whole collection about 1.8% have one here.
SMILES,C8 TRAIL sens,STAT3 blocker,PPC-1+TRAIL kill,STAT3 activator,STAT1 blocker
CCCCCCCCOC(=O)c1c(CSC(=N)N)n(C)c2cc(Br)c(OC(C)=O)cc12,92*,/,-2,/,/
CCOC(=O)N1CCN(C2=C(NS(=O)(=O)c3ccc(C)cc3)C(=O)c3ccccc3C2=O)CC1,53*,/,/,/,/
O=C1C=CC(=O)C(CNc2ccc(C(=O)OCc3ccccc3)cc2)=C1,91*,/,/,/,/
Oc1ccc(C=NNC(=S)Nc2ccc(F)cc2)c(O)c1,12,/,/,/,/
CCCC(=O)N1CCN(c2ccc(NC(=O)c3ccc([N+](=O)[O-])o3)cc2Cl)CC1,59*,4,36,101,-28
Cn1c(/N=C/c2c(O)ccc3ccccc23)nc2ccccc21,1,-36,5,134*,11
c1cc2c3c(cccc3c1)NC1(CCCC1)N2,-6,/,/,/,/
CC(=O)n1c2c(c3ccccc31)OC(N)=C(C#N)C2c1ccc(C(C)C)cc1 (stereo not given),-2,-73,6,165*,-32
O=c1c2ccccc2nc2n1CC/C2=C\c1ccccc1[N+](=O)[O-],/,-65,2,157*,1
N#Cc1c(-c2ccc(Br)cc2)cc(-c2cccnc2)nc1N,8,-3,21,107,0
O=C(N/N=C/c1cccs1)c1c[nH]c2ccccc12,8,-3,27,102,-31
CCC(CC)NC(=O)Nc1cccc(C)c1C,-6,9,-30,100,3
Nc1c(C(=O)Nc2cccc(C(=O)O)c2)sc2nc3c(cc12)CCCC3,82*,/,/,/,/
CCc1c(C)[nH]n(-c2nc(-c3ccccc3)cs2)c1=O,0,12,-3,94,-7
C=CCOc1ccc(/C=C/C(C)=N\O)cc1,61*,5,31,99,-35
CN(c1ccccc1)S(=O)(=O)c1cccc(NC(=O)c2cc3ccccc3oc2=O)c1,-11,/,2,/,/
Cc1cccc(N(CC(=O)NC(C)(C)C)C(=O)CCC(=O)Nc2ccccn2)c1,-3,/,/,/,/
O=C(OCc1nc2ccccc2s1)c1cccs1,24,-57,34,151*,-40
O=[N+]([O-])c1ccc(-c2nc(C(Cl)Cl)c3ccccc3n2)cc1,60*,/,12,/,/
COc1ccc(-c2cc(C(=O)N3CCN(c4ccccc4O)CC3)c3ccccc3n2)cc1,63*,/,/,/,/
CC(=O)n1cc(C2CC(=O)OC3=C2CC(=O)C(C)(C)C3)c2ccccc21 (stereo not given),4,/,/,/,/
COc1ccc(CNCC(=O)Nc2cccc(S(N)(=O)=O)c2)cc1,9,14,25,93,1
O=C(Cc1ccccc1)Nc1ncnc2c1C(c1ccccc1)c1c(ccc3ccccc13)O2 (stereo not given),41,/,/,/,/
O=C(Nc1nc2cc3c(cc2s1)OCCO3)c1ccc([N+](=O)[O-])o1,69*,/,/,/,/
CS(=O)(=O)Nc1cccc(NC(=O)C2Cc3c(-c4ccccc4)ccnc3O2)c1 (stereo not given),57*,/,/,/,/
SMILES,C8 TRAIL sens,STAT3 blocker,PPC-1+TRAIL kill,STAT3 activator,STAT1 blocker
COc1ccc2[nH]cc(C(=O)CCl)c2c1,75*,/,22,/,/
Cc1cccc(OCCSc2nc(N)cc(N)n2)c1,-5,/,13,/,/
O=C(COc1ccccc1)Nc1nccs1,-3,24,37,81,-27
Cc1cc(NC(=O)c2cc3n(n2)C(C(F)(F)F)CC(c2ccco2)N3)no1 (stereo not given),60*,12,-9,97,-7
Cc1ccc(-c2csc(Nc3ccccn3)n2)cc1,62*,/,/,/,/
COc1ccc(-c2nc3ccccn3c2Cl)cc1,72*,/,/,/,/
COc1ccc(C(=O)c2[nH]c(N)c(C(=O)NCCc3c[nH]c4ccccc34)c2-c2ccc(OC)c(OC)c2)cc1,-5,/,/,/,/
Cc1cccc(CNC(=O)CCn2ccc3cc(S(=O)(=O)N4CCCC4)ccc32)c1,-18,/,/,/,/
CCc1nc2oc3ccccc3c(=O)c2cc1C(=O)OC,15,/,/,/,/
COc1cc(/C=C/C(=O)OCC(=O)NC(=O)NC2CCCCC2)ccc1OC(F)F,-5,/,/,/,/
CCCOc1cccc(C(=O)Nc2cccc(NC(=O)c3ccco3)c2)c1,2,6,8,99,7
COC(=O)CSc1nc2cc(C)ccc2cc1C#N,56*,8,42,95,-62
Cc1ccc2cc(/C=N/Nc3nc4ccccc4[nH]3)c(Cl)nc2c1,87*,-16,0,113,6
CCCNc1c(NS(=O)(=O)c2ccc(C3CCCCC3)cc2)c(=O)oc2ccccc12,-1,/,/,/,/
C=CCc1cccc2cc(C(=O)O)c(=O)oc12,-16,-12,-14,116,2
COc1ccc(-n2ncc3c(N4CCN(c5cccc(C)c5C)CC4)ncnc32)cc1,9,/,/,/,/
O=C(/C=C/[C@H]1O[C@@H](n2cnc3c(NC(=O)c4ccccc4)ncnc32)[C@H](O)[C@@H]1O)NCC1CCCO1 (stereo not given in full),54*,/,/,/,/
O=C(Cn1ncc(Cl)c(Cl)c1=O)c1ccc(Cl)cc1,95*,2,10,101,13
Cc1ccc(C(=O)c2no[n+]([O-])c2C(=O)c2ccc(C)cc2)cc1,93*,-6,10,109,-4
COc1ccc2nc(NC(=O)c3ccccc3O)sc2c1,78*,/,/,/,/
Nc1nc(C23CC4CC(CC(C4)C2)C3)[nH]c(=O)n1,-4,/,14,/,/
CC1=C(C(=O)N(C)C)CC(CC(=O)NC2CCCC2)C(=O)N1CCC1=CCCCC1 (stereo not given),-3,/,/,/,/
Cc1ccc(S(=O)(=O)NC2CCCCC2)cc1,0,/,/,/,/
O=C1C(=Cc2ccc(F)cc2)CCc2ccccc21,80*,/,/,/,/
O=C(Cn1ncc(Cl)c(Cl)c1=O)NC1CCCCC1,96*,/,/,/,/
SMILES,C8 TRAIL sens,STAT3 blocker,PPC-1+TRAIL kill,STAT3 activator,STAT1 blocker
O=C(CSc1ccccn1)Nc1cccc([N+](=O)[O-])c1,8,-3,3,109,-18
O=C(Nc1ccc(Cl)cc1Cl)c1ccc2c(c1)OCCO2,53*,/,/,/,/
Cc1ccc(-c2noc(-c3ccoc3C)n2)cc1,13,-43,38,138*,-59
C/C(=N\NC(=O)c1cccc(N/N=C(\C)c2cc(O)ccc2O)c1)c1cc(O)ccc1O,55*,15,20,91,-10
O=C(/C=C/c1cccc(Cl)c1)c1ccc([N+](=O)[O-])o1,68*,/,/,/,/
CS(=O)(=O)N1CCN(C(=S)NCc2ccc(Cl)cc2)CC1,-33,0,9,105,-6
O=c1c2ccccc2oc2ccc(C#CC3(O)CCCCC3)cc12,87*,/,/,/,/
